An excerpt weighted towards active compounds, which were near 2.5% of everything screened.
Bfl-1 A1 inh: caspase 3/7 activation in MEF A1-2A-BIM cells, primary screen, A1 inhibitor project, cell-based, luminescence, HTS; Caspase-Glo 3/7 luminescence, 3 h; percent of clofoctol response, vehicle zero; caspase activation, % (test concentration not listed); 0.066% of 330,000 active; AID 2462, 2010;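 active = over half of replicate activation scores above 10%, or exactly half above 10 with the replicate mean above 10; inconclusive = replicate mean below 10 yet half the replicates above 10; inactive = over half of replicates below 10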
NALP1 yeast inh: NALP1 inflammasome inhibitors in reconstituted yeast, colorimetric, S. cerevisiae, triplicate retest | S. cerevisiae NALP1/ASC/caspase-1 growth, X-gal OD620, 72 h | inhibition, % at 10 µM | 0.61% of 280,000 active; in the data active = inhibition mostly above about 24%, no sharp cut-off; inactive = mostly below about 32%
TbMetRS inhib: T. brucei MetRS inhibitors, primary screen, biochemical, luminescence. methionyl-tRNA synthetase (Trypanosoma brucei brucei). purified T. brucei MetRS, ATP depletion, Kinase-Glo luminescence. inhibition, % at 11.9 µM. 0.4% of 360,000 active. AID 624268, 2012;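 active = inhibition above a per-plate cutoff of the control wells' mean inhibition plus 3 SD, cut at about 5.5% in these data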;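 note: 0% = DMSO wells median and 100% = median of wells with control inhibitor compound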
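Test system – parasite MetRS enzyme · Reagent – substrates ATP, L-methionine and bulk Escherichia coli tRNA · Doses – 11.9 µM compound single dose, 0.9% DMSO · Times – 15 min enzyme-compound preincubation, 2 h reaction, 10 min detection, 25 °C · Signal – Kinase-Glo luminescence, ATP depletion format · Controls – DMSO-only wells as low control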
NLRP3 yeast inh: NALP3 inflammasome inhibitors in reconstituted yeast, primary screen, luminescence, uHTS. AID 2825, 2010. Yeast reconstituted NLRP3/ASC/caspase-1, beta-gal luminescence, 24 h. 0.39% of 330,000 active. inhibition, % at 10 µM;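 active = inhibition of 50% or more; inactive = inhibition below 50%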;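 note: plate controls were induced DMSO wells for no effect and uninduced yeast grown without galactose for full effect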
MC4R barr agon: MC4R agonists recruiting beta-arrestin, primary screen, cell-based, luminescence, agonist arm of biased-ligand search; 0.98% of 360,000 active; U2OS MC4R beta-arrestin complementation; percent of melanotan II response, DMSO zero; activation, % at 8.9 µM;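 active = activation above a per-plate cutoff, the mean activation of sample wells on that plate plus 3 SD, cut at about 8% in these data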
Target sequence (P32245 whole entry, looked up): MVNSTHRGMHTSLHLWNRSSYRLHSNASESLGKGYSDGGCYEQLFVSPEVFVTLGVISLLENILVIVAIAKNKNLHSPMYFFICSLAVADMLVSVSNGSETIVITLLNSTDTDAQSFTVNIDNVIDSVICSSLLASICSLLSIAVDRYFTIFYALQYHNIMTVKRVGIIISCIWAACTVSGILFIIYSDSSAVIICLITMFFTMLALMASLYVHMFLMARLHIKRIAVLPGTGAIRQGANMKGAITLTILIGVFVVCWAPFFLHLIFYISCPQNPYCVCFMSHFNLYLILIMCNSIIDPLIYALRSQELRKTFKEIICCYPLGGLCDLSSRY
MC4R antagonist: MC4R antagonists of cAMP signaling, primary screen, cell-based, TR-FRET, antagonist arm of biased-ligand search; inhibition, % at 6.5 µM; Melanocortin receptor 4 (Homo sapiens), P32245; MC4R-expressing cells, MTII-stimulated cAMP, LANCE TR-FRET; 0.48% of 360,000 active;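 active = inhibition above its plate's cutoff, the mean of tested wells on that plate plus 3 SD, cut at about 29% in these data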;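 note: 0% = Melanotan II alone and 100% = Melanotan II plus saturating MCL0020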
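system = U2OS cells with stable human MC4R expression | also added = Melanotan II challenge after compound preincubation | dosing = one concentration, 6.5 µM nominal | incubation = compound 30 min, challenge 1 h, detection 1 h | measured by = TR-FRET with Eu-cAMP and labeled anti-cAMP, 671 nm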
* hit, by the source's call; ? = inconclusive; · = no result given.

SMILES | Bfl-1 A1 inh | NALP1 yeast inh | TbMetRS inhib | NLRP3 yeast inh | MC4R barr agon | MC4R antagonist
O=C(CSc1ccc(-c2ccc(-n3cccn3)cc2)nn1)Nc1ccccc1F | 0 | · | 0 | 2 | 11* | 2
O=C1C=C(c2ccccc2)OC(c2ccccc2)O1 (centres undefined) | 0 | 41* | 0 | 1 | -2 | 5
N#Cc1ccc(-c2nc3ccccc3c(=O)n2O)cc1 | 0 | 14 | 1 | 48 | -1 | 11
CC(=O)Nc1cc(-c2cccc(F)c2)cn2c(-c3ccccc3)cnc12 | · | · | 0 | · | 9.4* | 0
CC(=O)Nc1ccc(NC(=O)C(C)OC(=O)c2ccc(OCc3c(C)noc3C)cc2)cc1 (centres undefined) | 0 | -4 | 0 | 19 | 1 | 7
COc1ccc(Cn2c(=O)[nH]c3cc(C(=O)N4CCN(Cc5ccccc5)CC4)ccc3c2=O)cc1 | 0 | 27* | 0 | -2 | -1 | 6
O=C(CSc1nc2ncc(Br)cc2[nH]1)Nc1ccc2c(c1)OCO2 | 0 | -1 | 67* | 14 | -2 | -4
CCCCCOc1ccc(Br)cc1/C(C)=N/NC1=NCCN1 | 0 | 83* | 0 | 34 | 6 | -23
Cc1cccc(N2CCN(S(=O)(=O)c3ccc(-c4ccc(=O)[nH]n4)o3)CC2)c1C | 1 | 4 | 1 | 8 | 8.3* | 16
CCOC(=O)c1c(C)oc2c1c(CN1CCN(C(=O)OCC)CC1)c(O)c1ccccc12 | 20* | 8 | 1 | 15 | -1 | -1
COC(=O)c1c(NC(=O)CC2SC(N)=NC2=O)sc2c1CCC(C)C2 (centres undefined) | 1 | 17 | 0 | 15 | 0 | 6
O=C(NCC(F)(F)F)c1ccc(S(=O)(=O)Nc2ccccc2N2CCCC2)cc1 | 0 | · | 0 | 9 | 1 | 9
COc1ccccc1NC(=O)NCc1nc(-c2ccc(C(F)(F)F)cc2)no1 | 1 | · | 0 | 12 | 8.5* | 10
CN(C)c1ccc(CNC(=O)CCS(=O)(=O)c2ccc3c(c2)n(C)c(=O)c(=O)n3C)cc1 | 1 | 8 | 0 | 13 | 1 | -6
Cc1ccc(C(=O)CSc2nnc(-c3ccc4[nH]c(C)c(C)c4c3)o2)cc1C | -1 | 6 | -1 | 1 | -1 | 5
CCSCc1nnc(SCC(=O)Nc2nc(C)cs2)n1C | 0 | 41* | · | 7 | · | ·
CCc1ccc([C@H]2C(C(=O)O)=C[C@@H](CC3CCCC3)N2S(=O)(=O)c2ccc(C)cc2)cc1 | · | · | -1 | 7 | 5 | -5
O=C(Nc1nc2ccccc2s1)c1ccc(F)cc1 | -9 | -15 | 0 | 24 | -1 | 13
CCCN1C(=O)/C(=C/c2c(N3CCNC(=O)C3CC(=O)OCC)nc3c(C)cccn3c2=O)SC1=S (centres undefined) | 0 | -9 | 0 | 37 | 0 | 29*
COc1ccc(C(=O)N[C@H](C(=O)NCCCSc2ccccc2)C(C)C)cc1 | 1 | · | 0 | 0 | -3 | 4
COc1ccc(C(CNC(=O)c2cccc(NS(=O)(=O)c3ccc(C)c(F)c3)c2)N2CCOCC2)cc1 (centres undefined) | 1 | · | 0 | -1 | -3 | 11
CNC(=O)C[C@H]1C(=O)N(CCc2ccccc2)C[C@@H]1C | · | · | -1 | · | 2 | -2
CCc1ccc(NC2=NCC(c3ccccc3)S2)cc1 (centres undefined) | 0 | 35* | 0 | 24 | 5 | 16
Cc1cc(C)nc(Nc2nc(C(N)Cc3ccc(F)cc3)cs2)n1 (centres undefined) | · | · | 0 | · | 1 | -3
C=CCN(C(=O)CCC(=O)Nc1cc(C)on1)C(C(=O)NC1CCCC1)c1ccc(CC)cc1 (centres undefined) | ? | 23 | -1 | 1 | -1 | 12
CC1CCc2c(sc(NC(=O)/C=C/c3cccs3)c2C(=O)O)C1 (centres undefined) | 1 | · | -1 | 41 | 0 | 19
O=C(Nc1csc([N+](=O)[O-])c1)Nc1c(Cl)cccc1Cl | 1 | · | -1 | 3 | -1 | 3

Screening results (PubChem BioAssay)
